Laboratory results reported in ChEMBL document CHEMBL1148915, “Steroids and sesquiterpenoids from the soft corals Dendronephthya gigantea and Lemnalia cervicorni” (2004).

Key:
[1] = tested on: P388; experiment: Cytotoxicity against mouse P388 cells; assay type: functional; conditions: read-out: ED50 (the source's name)
Procedure, shortened: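 P-388 mouse lymphocytic leukemia cells supplied by an academic lab (Purdue); in vitro cytotoxicity assay run by a previously described procedure; ED50 reported in µM; mithramycin included as positive control.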

[2] = tested on: HT-29; experiment: Cytotoxicity against human HT29 cells; assay type: functional; conditions: read-out: ED50 (the source's name)
Procedure, shortened: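 HT-29 human colon adenocarcinoma cells obtained from ATCC; in vitro cytotoxicity assay run by a previously described procedure; value given as ED50 in µM; mithramycin run as positive control.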

Row | Compound | EC50 [1] [µM] | EC50 [2] [µM]
1 | C=C(CC[C@@H](C)[C@H]1CC[C@H]2[C@@H]3CC[C@H]4CC(=O)C=C[C@]4(C)[C@H]3CC[C@]12C)C(C)C [DENDRONESTERONE B] | > 100 | > 100
2 | CC1=CC(=O)[C@@H]2[C@@H]3[C@H](C(C)C)CC[C@@]2(C)[C@@H]13 | > 50 | > 50
3 | C=C1[C@H](O)C[C@@H]2[C@@H]3[C@H](C(C)C)CC[C@@]2(C)[C@@H]13 [LEMNALOL] | 16.3 | 10.5
4 | CC(C)C/C=C/[C@@H](C)[C@H]1CC[C@H]2[C@@H]3CC[C@H]4CC(=O)C=C[C@]4(C)[C@H]3CC[C@]12C [DENDRONESTERONE A] | 9.84 | > 100
5 | CC1=C[C@H](O)[C@@H]2[C@@H]3[C@H](C(C)C)CC[C@@]2(C)[C@@H]13 [ISOLEMNALOL] | > 50 | > 50
6 | CC(C)C/C=C/[C@@H](C)[C@H]1CC[C@H]2[C@@H]3CCC4=CC(=O)C=C[C@]4(C)[C@H]3CC[C@]12C [DENDRONESTERONE C] | > 100 | > 100
7 | C=C1C[C@H](O)[C@@H]2[C@@H]3[C@H](C(C)C)CC[C@@]2(C)[C@@H]13 [CERVICOL] | > 50 | > 50
8 | CO[C@H](C(=O)[C@@H](O)[C@@H](C)O)[C@@H]1Cc2cc3cc(O[C@H]4C[C@@H](O[C@@H]5C[C@@H](O)[C@H](O)[C@@H](C)O5)[C@H](O)[C@@H](C)O4)c(C)c(O)c3c(O)c2C(=O)[C@H]1O[C@H]1C[C@@H](O[C@@H]2C[C@@H](O)[C@@H](O[C@@H]3C[C@](C)(O)[C@H](O)[C@@H](C)O3)[C@@H](C)O2)[C@H](O)[C@@H](C)O1 [PLICAMYCIN] | 0.15 | 0.21
9 | CC(C)CCC(=O)[C@@H](C)[C@H]1CC[C@H]2[C@@H]3CC[C@H]4CC(=O)C=C[C@]4(C)[C@H]3CC[C@]12C | 8.93 | 9.03
